Inhibition and Activity data for three compounds are collected here from ChEMBL document CHEMBL1811914, “Bioactive compounds from the aerial parts of Brachystemma calycinum and structural revision of an octacyclopeptide” (J Nat Prod, 2011).

Activity calls are given as the source filed them. The rule behind the calls is not given here. Where a SMILES comes first, the peptide text is derived from it.

In data set [1] the test system is CRL-2573. Nature of the data set: Inhibition of high glucose-induced collagen-1 secretion in rat CRL-2573 cells at 10 uM after 24 hrs by ELISA. It counts as functional, cell-based. The essentials:
(§1)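 Rat mesangial cells (CRL-2573) grown in DMEM with 5.6 mM D-glucose (pH 7.4), 20% FCS, penicillin/streptomycin, 10 mM HEPES. At 80% confluence, growth arrested in 0.5% FCS for 24 h. Pretreated 1 h with compound (1 or 10 μM), then high glucose 24 h. Supernatant analyte quantified by sandwich ELISA, normalized to total cell protein (BCA).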
In general terms: An ELISA detects its analyte on a solid surface through an enzyme-linked reagent.

Data set [2] in a line: Cytotoxicity in rat CRL-2573 cells at 10 uM after 24 hrs by trypan blue exclusion assay. Conditions: crl-2573, 24 h. It counts as cell-based.
Data set [3] deals with RAW264.7. Nature of the data set: Inhibition of LPS-induced nitric oxide production in […] cells at 25 uM. It counts as functional, cell-based.
Data set [4] concerns CRL-2573. The data set can be described thus: Inhibition of high glucose-induced collagen-4 secretion in rat CRL-2573 cells at 10 uM after 24 hrs by ELISA. The data set is classed as functional, cell-based. The procedure, abridged: as §1
Data set [5] deals with CRL-2573. The data set can be described thus: Antioxidant activity against high glucose-induced intracellular superoxide ion production in rat CRL-2573 cells at 1 to 10 uM measured every minute for 30 mins by lucigenin-enhanced chemiluminescence assay in presence of NADPH. It counts as functional, cell-based. The procedure, abridged:
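Homogenates of cultured rat mesangial cells (100 μg/well) assayed by lucigenin-enhanced chemiluminescence. Dark-adapted lucigenin (5 μM) with or without NADPH (100 μM) added immediately before reading. Signal recorded every minute for 30 min.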

Data set [6] concerns CRL-2573. Nature of the data set: Inhibition of high glucose-induced IL-6 secretion in rat CRL-2573 cells at 10 uM after 24 hrs by ELISA. The data set is classed as functional, cell-based. The procedure, abridged: as §1
In data set [7] the test system is CRL-2573. The data set can be described thus: Inhibition of high glucose-induced CCL2 secretion in rat CRL-2573 cells at 10 uM after 24 hrs by ELISA. The data set is classed as functional, cell-based. The procedure, abridged: as §1
In data set [8] the test system is CRL-2573. The data set can be described thus: Antioxidant activity against high glucose-induced intracellular ROS production in rat CRL-2573 cells assessed as carboxymethyl-H2-dichlorofluorescein diacetate conversion to 2',7'-dichlorofluorescein at 1 to 10 uM preincubated for 1 hr prior to high glucose challenge by flow cytometer. It counts as functional, cell-based. The essentials: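 Rat mesangial cells cultured and growth-arrested as for secretion assays. Exposed to 5.6 mM (normal) or 25 mM (high) D-glucose for up to 24 h, with or without compound preincubation. Intracellular ROS then measured.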
On the technique in general: In flow cytometry, cells or beads pass a laser one at a time.

As for `CC(C)C[C@@H]1NC(=O)CNC(=O)[C@H](C)NC(=O)[C@@H]2CCCN2C(=O)[C@@H]2CCCN2C(=O)[C@H](Cc2ccccc2)NC(=O)[C@H]([C@@H](C)O)NC(=O)[C@H](C)NC1=O` (HELM PEPTIDE1{A.G.L.A.T.F.P.P}$PEPTIDE1,PEPTIDE1,1:R1-8:R2$$$V2.0), the inhibition entry in data set [1], in data set [4], in data set [6] and in data set [7] was “Active” throughout. Also, the Activity result in data set [2] is reported as “Non-toxic”. Besides, in data set [3], the inhibition result was “inactive”. Moreover, the result in data set [5] and in data set [8] was Active.
Take `CC(C)C[C@@H]1NC(=O)CNC(=O)[C@H](C(C)C)NC(=O)[C@@H]2CCCN2C(=O)[C@H](Cc2ccccc2)NC(=O)[C@H]([C@@H](C)O)NC(=O)[C@@H]2CCCN2C(=O)[C@H]([C@@H](C)O)NC1=O` (HELM PEPTIDE1{F.P.V.G.L.T.P.T}$PEPTIDE1,PEPTIDE1,1:R1-8:R2$$$V2.0): the inhibition result in data set [4], in data set [6] and in data set [7] was “Active” in each case.
Regarding `COC1CCC(=O)N1[C@@H]1C=C(COC(=O)c2ccc[nH]2)CO1` (some centres undefined), the inhibition result in data set [4], in data set [6] and in data set [7] was “Active” in each case.
